The list is not random: actives were taken first. Their share in the collection is about 2.6%.
CHT allo act – allosterically activates the human high affinity choline transporter | Q9GZV3 | CHT-expressing cells, membrane potential dye, choline EC20; stronger effect = higher value; LV-AA mutant CHT in HEK293 cells | B-score at 10 µM | actives 0.49% (n = 310,000);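 active means initial fluorescence not abnormally high and integrated response B-score, plate-corrected, over 3 SD above library mean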
Target sequence (Q9GZV3 whole entry, looked up): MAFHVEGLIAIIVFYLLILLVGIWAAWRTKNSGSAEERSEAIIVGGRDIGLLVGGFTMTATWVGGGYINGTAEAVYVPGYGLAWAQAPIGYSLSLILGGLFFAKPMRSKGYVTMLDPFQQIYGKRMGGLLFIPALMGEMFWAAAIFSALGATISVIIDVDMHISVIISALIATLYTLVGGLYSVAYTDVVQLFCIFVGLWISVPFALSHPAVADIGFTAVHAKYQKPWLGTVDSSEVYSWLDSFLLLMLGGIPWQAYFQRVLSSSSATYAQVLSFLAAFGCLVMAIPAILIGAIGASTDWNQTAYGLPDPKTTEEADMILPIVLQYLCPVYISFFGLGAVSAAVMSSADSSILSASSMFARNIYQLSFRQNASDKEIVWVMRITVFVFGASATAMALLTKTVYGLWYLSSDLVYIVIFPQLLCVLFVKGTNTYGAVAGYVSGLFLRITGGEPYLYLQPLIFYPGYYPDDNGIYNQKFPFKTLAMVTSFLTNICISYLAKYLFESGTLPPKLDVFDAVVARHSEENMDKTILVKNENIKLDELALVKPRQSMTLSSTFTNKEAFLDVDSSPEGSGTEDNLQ
CHT inh – inhibitors of human choline transporter CHT. Q9GZV3. CHT-expressing cells, membrane potential dye, choline response; stronger effect = lower value. B-score at 10 µM. actives 0.86% (n = 310,000);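 active means B-score over 3 SD under the library average, and starting fluorescence ratio not unusually high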;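 further: choline stimulus applied at its EC90 after an EC20 pre-addition; B-score computed on integrated fluorescence ratio after choline addition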
PolyA inh – inhibitors of polyadenylation in S. cerevisiae. AID 1875. activity score, % at 12 µM. actives 0.02% (n = 300,000). S. cerevisiae SKY197-pL101 polyadenylation reporter, beta-gal luminescence; efflux-impaired pdr1/pdr3 knockout yeast; score 100 = 6 SD above DMSO;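 active means lowest replicate activity score at least 50, where 100 means six control SD above control mean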;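 further: yeast exposed to compound for 9 h at 30 °C; higher score means more reporter readthrough which indicates perturbed polyadenylation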
T cruzi inh – blocks replication of Trypanosoma cruzi. T. cruzi beta-gal in NIH3T3, luminescence, 90 h. inhibition, % (no concentration beside the values). actives 1.4% (n = 300,000);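 active means mean inhibition across valid replicates above about 55%, limit read from the data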;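 further: signal also drops with host cell toxicity which is not excluded here; higher percent means less beta-gal luminescence so fewer parasites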
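Assay system: NIH/3T3 host cells with β-galactosidase reporter T. cruzi; input: 5,000 host fibroblasts per well; compound: single 50 nL compound addition per well in DMSO; timing: ≥90 h infection period, 3 h prior cell attachment; measured by: GalScreen β-gal luminescence, detergent lysis, 60 min; evaluation: percent inhibition of parasite-derived β-gal signal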
Numbers stand for hits; i = inactive; ? = inconclusive; nt = no result shown.

SMILES	CHT allo act	CHT inh	PolyA inh	T cruzi inh
CN1CCC(=O)N(CCSc2ccccc2)CC1	i	i	i	i
CCOc1ccc(NC(=O)CN(C)C(=O)c2c(C)nn(-c3ccc(F)cc3)c2Cl)cc1OCC	i	i	i	i
CCOc1ccc2[nH]c(=O)c(CN(Cc3cccs3)Cc3nnnn3C(C)(C)CC)cc2c1	i	i	i	58
Cc1c(C(=O)N2CCN(Cc3ccc4c(c3)OCO4)CC2)sc2ncnc(N3CCN(c4ccccc4F)CC3)c12	i	i	i	64
CCOC(=O)C1(C)NC(c2ccccc2F)C2C(=O)N(CC)C(=O)C21 (stereo not given)	i	i	i	i
Cc1c(CCOC(=O)C23CC4(C)CC(C)(CC(C)(C4)C2)C3)sc[n+]1CC(=O)c1ccccc1	i	i	i	i
Cn1c(SCC(=O)N/N=C/c2ccc([N+](=O)[O-])s2)nnc1-c1ccccc1	i	i	i	58
COc1cc(/C=C2\SC(=S)N(NS(=O)(=O)c3ccccc3)C2=O)ccc1O	i	i	85.0	i
O=S(=O)(c1cccc(F)c1)N1CCN(C(=S)NCC2CCCO2)CC1 (stereo not given)	i	i	i	i
COC(=O)c1ccc(Nc2c([N+](=O)[O-])ccc3nonc23)cc1	i	i	i	i
Cc1cc(NC(=O)CSc2ccc3nnc(-c4ccc(F)cc4)n3n2)no1	i	i	i	i
O=c1cc[nH]c2c1ccc1c(=O)cc[nH]c12	i	i	i	i
O=C(O)CN1C(=O)/C(=C\c2ccccc2OCc2ccc(F)cc2)SC1=S	i	i	i	i
CCCCc1sc(-c2c(C#N)c(N)nc3c2CCCCC3)cc1[N+](=O)[O-]	i	i	i	55
Cc1nc(C(=O)NC2CC2)sc1C1(C)CC(c2cccc([N+](=O)[O-])c2)=NO1 (stereo not given)	i	i	i	i
O=C1C=CC(=O)N1	i	i	nt	nt
CCOC(=O)c1c(CN2CCCCC2)n(C)c2cc(Br)c(O)cc12	i	i	i	i
O=c1[nH]c(CN2CCN(C/C=C/c3ccccc3)CC2)nc2cc(Cl)ccc12	i	i	i	61
Cc1cccc2cc(CN(Cc3cccs3)Cc3nnnn3Cc3ccccc3)c(=O)[nH]c12	i	i	i	63
C=CCc1cc(Cl)ccc1OCCCNC(C)C	i	i	i	i
CC(C)NC(=O)CSc1nc(Cc2ccccc2)nc2ccccc12	i	i	i	i
O=[N+]([O-])c1ccc2nc(-c3ccccc3)cc(-c3ccccc3)c2c1	i	i	i	i
COc1ccc(/C=N/NC(N)=S)cc1	i	i	i	i
O=C(NC1CCCCC1)c1ccc(S(=O)(=O)N2CCOCC2)cc1	i	i	i	i
O=C(c1ccco1)N1CCN(Cc2nc3cc(Cl)ccc3c(=O)[nH]2)CC1	i	i	i	i
SMILES	CHT allo act	CHT inh	PolyA inh	T cruzi inh
Cc1ccc(OCCN2CCN(c3nc(NCc4ccco4)c4ccccc4n3)CC2)cc1	i	i	i	70
CCCCN1C(=O)/C(=C/C=C2\Oc3ccccc3N2CC)SC1=S	nt	nt	i	i
COc1ccc(-n2nc([N+](=O)[O-])c(=NCCc3cccc(C)c3)n2O)cc1	i	i	i	63
Cn1c(COc2ccccc2O)[n+](C)c2ccccc21	i	i	i	i
Cc1cccc(C(=O)N2CCCC(N3CCN(c4ccc(F)cc4)CC3)C2)n1 (stereo not given)	i	i	i	i
CSc1cccc(NC(=S)N(Cc2ccc(C)cc2)Cc2ccccn2)c1	i	i	i	55
CNNCc1ccc(C(=O)NC(C)C)cc1	i	i	i	i
Cc1cc2ncn(/N=C/c3ccc([N+](=O)[O-])o3)c2cc1C	i	i	i	60
CCc1ccc(N=C2NC(=O)/C(=C/c3cc(OC)c(O)c(OC)c3)S2)cc1	i	i	91	i
Oc1cccc(Nc2c3ccccc3nc3ccccc23)c1	i	i	i	70
O=[N+]([O-])c1ccc(O)c(-c2cc(C(F)(F)F)nc(-c3ccccc3)n2)c1	i	i	i	i
CCOC(=O)/C(C#N)=C/c1c(N2CCN(c3ccc(OC)cc3)CC2)nc2c(C)cccn2c1=O	i	i	i	i
CC(=O)Nc1ccc(NC(=O)Cc2sc(-c3cccnc3)nc2-c2ccc(C)cc2)cc1	i	i	i	69.5
CCOc1ccc(-c2cccc(NC(=O)c3cccs3)c2)nn1	i	i	i	i
COc1ccc(N2CCc3c(C)nc4c(OC)cc(OC)cc4c32)cc1	i	i	i	73
Cc1ccccc1C(=O)OC1CCN(C)CC1	i	i	i	59
O=C1N(c2ccccc2)C[C@@H]2C[C@@H](c3cc4ccccc4o3)N3CCC[C@@]123	nt	nt	i	56
O=C(c1cc([N+](=O)[O-])cc([N+](=O)[O-])c1)N1CCCc2ccccc21	i	i	i	73
Cc1cc(C(=O)CCl)c(C)n1CCc1ccc(F)cc1	i	i	i	72.6
Cc1nc(CC(=O)c2ccc(O)c(C)c2O)cs1	i	i	i	i
CCC(C)(C)c1ccc(OCCCC[n+]2ccccc2)c(C(C)(C)CC)c1	i	i	nt	58
COc1ccc2nc(N/C(N)=N/C(=S)Nc3cccc(C)c3)nc(C)c2c1	i	i	i	i
COc1cc(/C=C2\SC(=S)N(NS(=O)(=O)c3ccc(C)cc3)C2=O)ccc1O	i	i	?	i
Cc1c(CCOC(=O)c2cc([N+](=O)[O-])cc([N+](=O)[O-])c2)sc[n+]1CC(=O)c1ccc(Br)cc1	i	i	i	57
Cc1ccc(NC(=O)CSc2nc3ccccc3c(=O)n2CCCN2CCCCC2)cc1C	7.3	i	i	i
SMILES	CHT allo act	CHT inh	PolyA inh	T cruzi inh
Cc1c([N+](=O)[O-])cc(C(=O)Nc2ccc(Cc3ccncc3)cc2)cc1[N+](=O)[O-]	i	i	i	59
COc1ccc(NC(C)=O)cc1CNC(=O)CN1CCOCC1	i	i	i	i
CCN1/C(=C/C=C/c2sc3ccccc3[n+]2CC)Sc2ccccc21	i	i	93	i
CCC(=O)N(CCC(c1ccccc1)c1ccco1)Cc1cccs1 (stereo not given)	9.5	i	i	i
Cc1cc(NC(=O)Nc2ccccc2)n(C(C)(C)C)n1	i	i	i	i
CCOc1cc(N2CCOCC2)c(OCC)cc1NC(=O)c1ccc2ccccc2n1	i	i	i	58
C=CCn1c(C)cc(-c2csc(NC(=O)CCc3nc4ccccc4c(=O)[nH]3)n2)c1C	i	i	i	i
CCCCCCOC(=O)C[N+](C)(C)CCOC1CC2CCC1(C)C2(C)C (stereo not given)	8.5	i	i	72
O=C(N/N=C/c1ccccc1F)NC12CC3CC(CC(C3)C1)C2	i	i	i	57
C=CCc1cc(Cl)ccc1OCCN(C)C	i	i	i	57
CCOc1cc(O)c(-c2[nH]ncc2-c2nc(C)cs2)cc1CC	i	i	i	i
CCCC(=O)NC(c1ccco1)c1cc(Cl)c2cccnc2c1O (stereo not given)	i	i	i	61.6

Screens from PubChem.
